Test results reported in ChEMBL document CHEMBL4673188, “Identification of 6-amino-1H-pyrazolo[3,4-d]pyrimidines with in vivo efficacy against visceral leishmaniasis” (RSC Med Chem, 2020).

Tested on: not listed separately
Assay: Intrinsic clearance in CD-1 mouse liver microsomes at 0.5 uM in presence of NADPH measured up to 30 mins by UPLC-MS/MS analysis
Assay type: ADME, Microsome
Settings: 0.5 h
Procedure, shortened: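 Female CD1 mouse liver microsomes, test compound 0.5 μM; reaction started with excess NADPH (8 mg/mL in 50 mM potassium phosphate, pH 7.4). Aliquots at 0, 3, 6, 9, 15, 30 min quenched in acetonitrile, internal standard added, protein spun down; UPLC-MS/MS. Rate constant k from exponential decay of compound/internal standard peak-area ratio.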

Row | Structure (SMILES) | intrinsic clearance [mL/min/g]
1 | COc1ccccc1-c1n[nH]c2nc(NC3CCN(c4ccc(Cl)nn4)CC3)ncc12 | 3.4
2 | CC(C)Cc1n[nH]c2nc(NC3CCN(C(=O)c4ccccc4)CC3)ncc12 | 7
3 | O=C(Cc1ccc(F)c(F)c1)N1CCC(Nc2ncc3c(C4CCOCC4)n[nH]c3n2)CC1 | 3.1
4 | COc1ccccc1-c1n[nH]c2nc(NC3CCN(S(=O)(=O)CCC(F)(F)F)CC3)ncc12 | 14
5 | COc1ccccc1-c1n[nH]c2nc(NC3CCN(C(=O)CC4CC4)CC3)ncc12 | 1.6
6 | CC(C)Cc1n[nH]c2nc(NC3CCN(S(=O)(=O)Cc4ccccc4)CC3)ncc12 | > 50
7 | Cn1nccc1-c1n[nH]c2nc(NC3CCN(C(=O)Cc4ccc(F)cc4F)CC3)ncc12 | 3.3
8 | CC(C)Cc1n[nH]c2nc(NC3CCN(C(=O)Cc4ccccc4)CC3)ncc12 | 18
9 | O=C(CC1CC1)N1CCC(Nc2ncc3c(C4CCOCC4)n[nH]c3n2)CC1 | 0.8
10 | CC(C)(C)Cc1n[nH]c2nc(NC3CCN(C(=O)Cc4ccc(F)cc4F)CC3)ncc12 | 22
11 | O=C(Cc1ccc(F)cc1F)N1CCC(Nc2ncc3c(-c4ccccn4)n[nH]c3n2)CC1 | 6.7
12 | O=C(Cc1ccc(F)cc1F)N1CCC(Nc2ncc3c(N4CCOCC4)n[nH]c3n2)CC1 | 2
13 | COc1ccccc1-c1n[nH]c2nc(NC3CCN(C(=O)OCc4ccccc4)CC3)ncc12 | 9
14 | O=C(Cc1ccc(F)cc1F)N1CCC(Nc2ncc3c(C4CCOCC4)n[nH]c3n2)CC1 | 0.5
15 | CCOC(=O)N1CCC(Nc2ncc3c(-c4ccccc4OC)n[nH]c3n2)CC1 | 14
16 | COc1ccccc1-c1n[nH]c2nc(NC3CCN(C(=O)Cc4ccc(F)c(F)c4)CC3)ncc12 | 6.3
17 | O=C(Cc1ccc(F)cc1F)N1CCC(Nc2ncc3c(CN4CCOCC4)n[nH]c3n2)CC1 | < 0.5
18 | CC(C)Cc1n[nH]c2nc(NC3CCN(C(=O)Cc4ccc(F)cc4F)CC3)ncc12 | 12
19 | CC(C)Cc1n[nH]c2nc(NC3CCN(C(=O)Cc4ccc(Cl)cc4Cl)CC3)ncc12 | 30
20 | CCS(=O)(=O)N[C@H]1CC[C@H](Nc2ncc3c(CC(C)C)n[nH]c3n2)CC1 | 27
21 | O=C(Cc1ccc(F)cc1F)N1CCC(Nc2ncc3c(-c4ccccc4)n[nH]c3n2)CC1 | 7.2
22 | O=C(Cc1ccc(F)cc1F)N1CCC(Nc2ncc3c(C4CC4)n[nH]c3n2)CC1 | 5
23 | COc1ncccc1-c1n[nH]c2nc(NC3CCN(C(=O)Cc4ccc(F)cc4F)CC3)ncc12 | 15
24 | COc1ccccc1-c1n[nH]c2nc(NC3CCN(C(=O)N4CCOCC4)CC3)ncc12 | 2
25 | COc1ccccc1-c1n[nH]c2nc(NC3CCN(C(=O)Cc4ccc(F)cc4F)CC3)ncc12 | 5
26 | Clc1ccc(N2CCC(Nc3ncc4c(N5CCOCC5)n[nH]c4n3)CC2)nn1 | 0.6
27 | O=C(Cc1ccc(F)c(F)c1)N1CCC(Nc2ncc3c(N4CCOCC4)n[nH]c3n2)CC1 | 1.6

Tested on: not listed separately
Assay: AUC (0 to T last) in rat at 10 mg/kg
Assay type: ADME, organism-based
Set-up: dose 10 mg/kg
Settings: in vivo

Row | Structure (SMILES) | AUC(0-t) [ng·h/mL]
28 | O=C(Cc1ccc(F)c(F)c1)N1CCC(Nc2ncc3c(N4CCOCC4)n[nH]c3n2)CC1 | 448

Tested on: THP-1
Assay: Cytotoxicity against human THP-1 cells incubated for 72 hrs by resazurin dye based assay
Assay type: cell-based
Settings: THP-1, 72 h

Row | Structure (SMILES) | EC50 [µM]
29 | CCS(=O)(=O)N[C@H]1CC[C@H](Nc2ncc3c(CC(C)C)n[nH]c3n2)CC1 | > 50.1

Tested on: not listed separately
Assay: Kinetic aqueous solubility of compound in phosphate buffer at pH 7.4 incubated for 1 hr
Assay type: physicochemical
Settings: read-out: Kinetic_solubility
Procedure, shortened: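 10 mM DMSO stock diluted 20-fold into pH 7.4 phosphate buffered saline, equilibrated 1 h at room temperature, filtered; filtrate quantified by calibrated charged aerosol detection.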

Row | Structure (SMILES) | solubility kinetic at 1 h [µM]
30 | CCS(=O)(=O)N[C@H]1CC[C@H](Nc2ncc3c(CC(C)C)n[nH]c3n2)CC1 | < 1
